Data taken from ChEMBL document CHEMBL1135117, “Identification of potent and selective oxytocin antagonists. Part 2: further investigation of benzofuran derivatives” (Bioorg Med Chem Lett, 2002).

Tests used:
[1] = Compound was tested for plasma clearance in rat; format: ADME, organism-based
[2] = Compound was tested for its half life in rat; format: ADME, organism-based; conditions: in vivo
[3] = Bioavailability in rat; format: ADME, organism-based; conditions: in vivo
[4] = molecular target: T1, Oxytocin receptor (Homo sapiens, UniProt P30559); assay: Displacement of 3[H]oxytocin from human oxytocin receptor
T1 sequence (P30559 whole entry): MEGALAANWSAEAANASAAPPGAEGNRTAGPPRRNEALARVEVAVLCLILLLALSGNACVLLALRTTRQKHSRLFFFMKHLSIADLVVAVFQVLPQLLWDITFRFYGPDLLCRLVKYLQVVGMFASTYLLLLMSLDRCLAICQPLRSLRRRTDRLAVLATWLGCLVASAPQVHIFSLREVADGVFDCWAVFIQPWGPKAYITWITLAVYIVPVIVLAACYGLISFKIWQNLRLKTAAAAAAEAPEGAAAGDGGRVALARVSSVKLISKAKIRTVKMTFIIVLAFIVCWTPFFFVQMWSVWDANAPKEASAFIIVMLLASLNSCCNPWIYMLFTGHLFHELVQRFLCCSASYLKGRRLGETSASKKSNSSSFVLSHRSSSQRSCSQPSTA

[5] = Compound was tested for its half life in dog; format: ADME, organism-based, Canis lupus familiaris; conditions: in vivo
[6] = Tested for plasma clearance in dog; format: ADME, organism-based, Canis lupus familiaris
[7] = Bioavailability in dog; format: ADME, organism-based, Canis lupus familiaris; conditions: in vivo
[8] = Compound was tested for lipophilicity; format: physicochemical; conditions: octanol/water
[9] = molecular target: T2, Oxytocin receptor (Rattus norvegicus, UniProt P70536); assay: Compound was tested for displacement of 3[H] oxytocin from rat OT receptor (in vitro)
T2 sequence (P70536 whole entry): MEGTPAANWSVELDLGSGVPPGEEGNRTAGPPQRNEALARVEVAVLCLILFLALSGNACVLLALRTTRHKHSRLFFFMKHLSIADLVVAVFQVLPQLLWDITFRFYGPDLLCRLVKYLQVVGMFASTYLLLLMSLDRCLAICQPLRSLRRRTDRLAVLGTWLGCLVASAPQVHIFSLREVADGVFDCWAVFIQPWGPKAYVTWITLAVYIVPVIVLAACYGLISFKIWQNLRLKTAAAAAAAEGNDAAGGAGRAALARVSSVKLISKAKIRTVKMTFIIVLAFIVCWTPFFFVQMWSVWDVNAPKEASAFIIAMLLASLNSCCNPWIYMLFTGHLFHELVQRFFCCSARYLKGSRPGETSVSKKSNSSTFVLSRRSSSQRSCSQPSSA
Outline: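 Myometrium from rats that littered within 2 h, homogenised in sucrose buffer; membrane fraction pelleted at 48,000g, 4 °C. Filtration binding with [3H]oxytocin at 1 nM in 50 mM HEPES, 10 mM MgCl2, pH 7.4, plus competing ligand. Incubation 1 h at room temperature, then GF/C filtration, ice-cold buffer washes, scintillation counting of bound label.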

[10] = molecular target: T3, Oxytocin receptor (Homo sapiens) (UniProt P30559); assay: Tested for ratio of displacement of 3H oxytocin from human OT in presence and absence of 50 mg/mL human serum albumin
T3 sequence (whole entry): T1 sequence (P30559 whole entry)
Outline: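 Displacement of [3H]oxytocin from human OT receptor, with IC50 measured with and without 50 mg/mL human serum albumin. The radioligand was made up in buffer containing 100 mg/mL HSA, a pre-dilution level. The value is the ratio of the IC50 with HSA to the IC50 without HSA.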

[11] = species: Rattus norvegicus; assay: Serum concentration for 50% inhibition of uterine contractility response to oxytocin in rat; format: functional, organism-based
Outline: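 Adult female AHA rats pre-treated 18 h with diethylstilboestrol (250 µg/kg ip, corn oil), anaesthetised with pentobarbitone (60 mg/kg ip); uterine tension ~2 g. OT 0.3 µg/kg iv given 3–180 min after a single iv bolus of antagonist (DMSO/PEG200/water 20:50:30). Response = 10-min area under the contraction–time curve. Plasma drug measured by mass spectrometry in serial blood samples.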

[12] = molecular target: Albumin (Homo sapiens, UniProt P02768); assay: Compound was tested for Serum albumin binding
Sequence of Albumin (P02768 whole entry): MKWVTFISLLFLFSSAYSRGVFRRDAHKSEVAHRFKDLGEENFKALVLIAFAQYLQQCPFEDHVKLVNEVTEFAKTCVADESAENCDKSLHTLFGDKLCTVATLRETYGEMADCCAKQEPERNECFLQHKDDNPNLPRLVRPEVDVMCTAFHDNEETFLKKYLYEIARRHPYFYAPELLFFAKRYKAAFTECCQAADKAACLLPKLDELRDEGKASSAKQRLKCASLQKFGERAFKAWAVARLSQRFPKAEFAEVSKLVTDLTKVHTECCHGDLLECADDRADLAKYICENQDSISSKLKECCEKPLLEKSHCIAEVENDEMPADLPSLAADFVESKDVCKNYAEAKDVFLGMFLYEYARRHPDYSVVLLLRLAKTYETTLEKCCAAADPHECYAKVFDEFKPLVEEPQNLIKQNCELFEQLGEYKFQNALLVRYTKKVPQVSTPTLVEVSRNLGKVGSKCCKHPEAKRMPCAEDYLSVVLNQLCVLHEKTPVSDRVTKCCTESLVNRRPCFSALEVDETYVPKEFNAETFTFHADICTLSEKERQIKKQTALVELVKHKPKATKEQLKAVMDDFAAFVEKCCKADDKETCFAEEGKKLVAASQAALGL

[13] = molecular target: Vasopressin V1a receptor (Homo sapiens, UniProt P37288); assay: Compound was tested for its ability to displace vasopressin from human Vasopressin V1a receptor
Sequence of Vasopressin V1a receptor (P37288 whole entry): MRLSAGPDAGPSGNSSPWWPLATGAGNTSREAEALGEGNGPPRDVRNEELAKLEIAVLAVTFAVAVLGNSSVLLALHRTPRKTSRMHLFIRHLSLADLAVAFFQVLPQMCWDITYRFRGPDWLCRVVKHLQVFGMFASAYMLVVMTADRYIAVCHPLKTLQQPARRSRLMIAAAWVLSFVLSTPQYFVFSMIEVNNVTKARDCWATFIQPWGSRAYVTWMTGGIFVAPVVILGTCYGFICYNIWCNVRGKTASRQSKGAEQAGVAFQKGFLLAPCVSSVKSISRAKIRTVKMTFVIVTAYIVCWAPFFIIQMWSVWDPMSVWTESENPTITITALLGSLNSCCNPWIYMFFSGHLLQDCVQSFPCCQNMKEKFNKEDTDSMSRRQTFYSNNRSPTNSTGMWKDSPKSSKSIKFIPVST

[14] = Compound was tested for plasma clearance in dog; format: ADME, organism-based, Canis lupus familiaris
[15] = Tested for the pharmacokinetic parameter in rat and expressed as area under curve; format: ADME, organism-based; set-up: concentration or dose not given beside the values; conditions: in vivo
[16] = Tested for lipophilicity; format: physicochemical; conditions: octanol/water
[17] = Clearance in rat; format: ADME, organism-based; conditions: in vivo
[18] = Compound was tested for its lipophilicity; format: physicochemical; conditions: octanol/water
[19] = Compound was tested for half life in dog; format: ADME, organism-based, Canis lupus familiaris; conditions: in vivo

| Compound | clearance [1] [mL/min/kg] | half-life [2] [h] | bioavailability [3] [%] | Ki [4] [nM] | half-life [5] [h] | Binding [12] [%] | other results |
| --- | --- | --- | --- | --- | --- | --- | --- |
| O=C(Cn1cc(C(F)(F)F)ccc1=O)NCc1cc2cc(C(=O)N3CCC(N4C(=O)OCc5ccccc54)CC3)c(F)cc2o1 | 21 | 1.3 | 15 | 7.94 | – | – | – |
| O=C(Cn1cc(C(F)(F)F)ccc1=O)NCc1cc2cc(C(=O)N3CCC(N4C(=O)OCc5ccccc54)CC3)ccc2o1 | 10 | 1 | 16 | 2 | 1.5 | 96.2 | clearance [6]: 8 mL/min/kg; bioavailability [7]: 51%; logD [8]: 2.16; IC50 [9]: 3040 nM; HSA shift [10]: 46; IC50 [11]: 20 nM; Ki [13]: 1260 nM |
| O=C(Cn1ccc(-c2ccccc2)nc1=O)NCc1cc2cc(C(=O)N3CCC(N4C(=O)OCc5ccccc54)CC3)ccc2o1 | – | – | – | 1 | 1.3 | – | clearance [14]: 9 mL/min/kg |
| Cn1ncc2c(=O)n(CC(=O)NCc3cc4cc(C(=O)N5CCC(N6C(=O)OCc7ccccc76)CC5)ccc4o3)cnc21 | – | – | – | 1.26 | 1 | – | bioavailability [7]: 36%; clearance [14]: 11 mL/min/kg |
| O=C(Cn1cc(C(F)(F)F)ccc1=O)NCc1cc2cc(C(=O)N3CCC(N4C(=O)OCc5ccc(Cl)cc54)CC3)ccc2o1 | 21 | 1 | 35 | 3.16 | – | – | – |
| O=C(Cn1cc(C(F)(F)F)ccc1=O)NCc1cc2cc(C(=O)N3CCC(N4C(=O)CCc5ccccc54)CC3)ccc2o1 | 13 | 1.1 | 44 | 25.1 | – | – | – |
| O=C(c1ccc2oc(-c3cccc(Cn4cc(C(F)(F)F)ccc4=O)c3)cc2c1)N1CCC(N2C(=O)OCc3ccccc32)CC1 | 7 | 2.2 | > 45 | 794 | – | 98 | AUC [15]: 5700 ng·h/mL |
| O=C(c1ccc2oc(CN3CCCC[C@H]3Cn3cc(C(F)(F)F)ccc3=O)cc2c1)N1CCC(N2C(=O)OCc3ccccc32)CC1 | – | – | – | 10 | – | 98 | HSA shift [10]: 90 |
| O=C(Cn1cnc(C(F)(F)F)cc1=O)NCc1cc2cc(C(=O)N3CCC(N4C(=O)OCc5ccccc54)CC3)ccc2o1 | 20 | 0.8 | 14 | 3.98 | 1.6 | – | bioavailability [7]: 34%; clearance [14]: 6 mL/min/kg; Ki [13]: 3980 nM |
| O=C(Cn1cc(C(F)(F)F)ccc1=O)NCc1cc2cc(C(=O)N3CCC(N4C(=O)OCc5cc(F)ccc54)CC3)ccc2o1 | 17 | 0.9 | 18 | 6.31 | – | – | – |
| O=C(Cn1cc(C(F)(F)F)ccc1=O)NCc1cc2cc(C(=O)N3CCC(N4C(=O)OCc5ccccc54)CC3)cnc2o1 | 26 | 0.6 | 2 | 3.16 | – | 86.2 | logD [16]: 1.85; IC50 [9]: 744 nM; HSA shift [10]: 19; IC50 [11]: 20 nM |
| O=C(Cn1cc(C(F)(F)F)ccc1=O)NCc1nc2cc(C(=O)N3CCC(N4C(=O)OCc5ccccc54)CC3)ccc2s1 | – | – | – | 79.4 | – | – | – |
| O=C(c1ccc2oc(-c3cc(Cn4cc(C(F)(F)F)ccc4=O)ccn3)cc2c1)N1CCC(N2C(=O)OCc3ccccc32)CC1 | – | – | – | > 3160 | – | 96 | – |
| O=C(Cn1cc(C(F)(F)F)ccc1=O)NCc1cc2cc(C(=O)N3CCC(N4C(=O)OCc5cccc(F)c54)CC3)ccc2o1 | 11 | 1.2 | 67 | 7.94 | – | – | – |
| O=C(Cn1cc(C(F)(F)F)ccc1=O)NCc1cc2ccc(C(=O)N3CCC(N4C(=O)OCc5ccccc54)CC3)cc2o1 | – | – | – | 100 | – | – | – |
| O=C(Cn1ccccc1=O)NCc1cc2cc(C(=O)N3CCC(N4C(=O)OCc5ccccc54)CC3)ccc2o1 | – | – | – | 6.31 | 0.5 | – | clearance [14]: 34 mL/min/kg |
| Cn1c(CNC(=O)Cn2cc(C(F)(F)F)ccc2=O)cc2ccc(C(=O)N3CCC(N4C(=O)OCc5ccccc54)CC3)cc21 | – | – | – | 50.1 | – | – | – |
| O=C(Cn1ccc(N2CCOCC2)nc1=O)NCc1cc2cc(C(=O)N3CCC(N4C(=O)OCc5ccccc54)CC3)ccc2o1 | 17 | 0.8 | < 1 | 0.501 | 1.2 | – | bioavailability [7]: 2%; clearance [14]: 11 mL/min/kg |
| O=C(c1ccc2oc(CN3CCC[C@@H](n4cc(C(F)(F)F)ccc4=O)C3)cc2c1)N1CCC(N2C(=O)OCc3ccccc32)CC1 | 28 | 0.6 | – | 25.1 | – | 96 | bioavailability [7]: 2%; HSA shift [10]: 222; AUC [15]: 150 ng·h/mL |
| O=C(c1ccc2oc(CN3CCC(n4cc(C(F)(F)F)ccc4=O)CC3)cc2c1)N1CCC(N2C(=O)OCc3ccccc32)CC1 | – | 1.7 | 79 | 794 | – | 93 | clearance [17]: 6 mL/min/kg; HSA shift [10]: 4; AUC [15]: 12000 ng·h/mL |
| O=C(Cn1cc(C(F)(F)F)ccc1=O)NCc1nc2ccc(C(=O)N3CCC(N4C(=O)OCc5ccccc54)CC3)cc2s1 | – | – | – | 10 | – | – | – |
| O=C(Cn1cc(C(F)(F)F)ccc1=O)NCc1cc2cc(C(=O)N3CCC(N4C(=O)OCc5c(F)cccc54)CC3)ccc2o1 | – | – | – | 100 | – | – | – |
| COc1cccn(CC(=O)NCc2cc3cc(C(=O)N4CCC(N5C(=O)OCc6ccccc65)CC4)ccc3o2)c1=O | 22 | 1.2 | 3 | 2.51 | 1.1 | – | bioavailability [7]: 68%; clearance [14]: 19 mL/min/kg; Ki [13]: 1580 nM |
| O=C(c1ccc2oc(-c3cccc(Cn4cc(C(F)(F)F)ccc4=O)n3)cc2c1)N1CCC(N2C(=O)OCc3ccccc32)CC1 | 12 | 1.2 | 22 | 10 | – | 98 | HSA shift [10]: 87; AUC [15]: 1500 ng·h/mL |
| COc1cc(OC2CCN(C(C)=O)CC2)ccc1C(=O)N1CCC(N2C(=O)OCc3ccccc32)CC1 | 51 | 1.1 | 55 | 6.31 | 1.1 | 83.7 | bioavailability [7]: 29%; clearance [14]: 13 mL/min/kg; logD [18]: 1.66; IC50 [11]: 25 nM; Ki [13]: > 2000 nM |
| O=C(c1ccc2oc(-c3cncc(Cn4cc(C(F)(F)F)ccc4=O)c3)cc2c1)N1CCC(N2C(=O)OCc3ccccc32)CC1 | 7 | 1.4 | 41 | 63.1 | – | 96 | HSA shift [10]: 17; AUC [15]: 5400 ng·h/mL |
| CCOc1ccn(CC(=O)NCc2cc3cc(C(=O)N4CCC(N5C(=O)OCc6ccccc65)CC4)ccc3o2)c(=O)n1 | 35 | 0.8 | 2 | 2 | – | – | half-life [19]: 1.9 h; clearance [6]: 12 mL/min/kg; bioavailability [7]: 43%; Ki [13]: 1580 nM |
| O=C(Cn1ccc2ccccc2c1=O)NCc1cc2cc(C(=O)N3CCC(N4C(=O)OCc5ccccc54)CC3)ccc2o1 | 10 | 0.8 | 17 | 6.31 | 1.1 | – | clearance [14]: 6 mL/min/kg |
| O=C(Cn1cc(C(F)(F)F)ccc1=O)NCc1cc2cc(C(=O)N3CCC(N4C(=O)OCc5ccc(F)cc54)CC3)ccc2o1 | – | – | – | 6.31 | – | – | – |
